# TIM10 inh: growth inhibitors of isogenic TIM10 control yeast, primary screen, counter-screen for tim10-1 yeast inhibitor project, luminescence, uHTS. S. cerevisiae TIM10 strain growth, BacTiter-Glo luminescence, 24 h. inhibition, % at 10 µM. 330,000 compounds, 1.4% hits;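 active means inhibition of 40% or more at the single tested concentration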;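 further: wild-type TIM10 isogenic control strain grown at permissive 25 °C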
# XBP1 UPR activ: activators of adaptive XBP1 UPR arm, primary screen, cell-based, CHO-XBP1 luciferase reporter, luminescence, uHTS | IRE1-XBP1 UPR activation; percent of tunicamycin response, DMSO as zero | activation, % at 20 µM | 330,000 compounds, 0.33% hits;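 active means versus positive control, 20 µM dose yields 30% or more activation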;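 further: 100% = tunicamycin at 10 µg/mL and 0% = DMSO only wells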
#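 assay system = CHO-XBP1 luciferase reporter cells | amount = 1000 cells/well | buffer or medium = F12 plus 10% FBS | compound dosing = single point, 20 µM final compound, 1% DMSO | incubation = 16-18 h cell attachment at 37 °C, then 6 h compound exposure | detection = Steady-Glo luminescence read | controls = tunicamycin 10 µg/mL and vehicle-only wells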
# tim10-1 inh: growth inhibitors of tim10-1 mutant yeast, primary screen, luminescence, uHTS | S. cerevisiae tim10-1 ts strain growth, BacTiter-Glo, 24 h | inhibition, % at 20 µM | 330,000 compounds, 2.2% hits | AID 463190, 2010;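 active means inhibition of at least 40%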;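 further: mutant grown at 25 °C; 0% = DMSO wells with yeast and 100% = wells holding no yeast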
# tim23-1 inh: growth inhibitors of tim23-1 mutant yeast, primary screen, luminescence, uHTS; S. cerevisiae tim23-1 growth, BacTiter-Glo luminescence, 24 h; inhibition, % at 20 µM; 330,000 compounds, 1.3% hits; AID 463212, 2010;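 active means growth inhibition of the mutant yeast at or above 50%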;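 further: temperature-sensitive mutant grown at 25 °C; plate controls were DMSO-treated mutant yeast for no effect and medium wells lacking yeast for full effect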
# UPR CHOP act: activators of apoptotic CHOP UPR arm, primary screen, cell-based, CHO-CHOP luciferase reporter, luminescence, uHTS | activation, % at 10 µM | 330,000 compounds, 0.34% hits | UPR activation; percent of tunicamycin response over DMSO baseline;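 active means at 10 µM dose, activation of 40% or more, normalized to positive control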;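 further: 100% = tunicamycin at 10 µg/mL and 0% = DMSO alone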
#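 assay system = CHO CHOP reporter cells | amount = 500 CHO-CHOP cells per well | buffer or medium = F12 with 10% FBS | incubation = 16-18 h cell attachment, then 6 h compound exposure, 37 °C | detection = luminescence read with Steady-Glo | read-out = percent activation relative to tunicamycin control | controls = tunicamycin high control, DMSO low control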
# UPR CHOP confirm: activators of apoptotic CHOP UPR arm, confirmation, cell-based, CHO-CHOP luciferase reporter, single concentration | shares compounds with UPR CHOP act | CHO-CHOP cells, CHOP-luciferase reporter luminescence; percent of tunicamycin response, DMSO as zero | activation, % at 10 µM | 1,000 compounds, 64% hits; in the data active means activation above about 33%;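 further: 0% = DMSO wells and 100% = tunicamycin 10 µg/mL wells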
# XBP1 UPR conf: IRE1-XBP1 UPR arm activators, confirmation, cell-based, CHO-XBP1 luciferase reporter, luminescence, single concentration; shares compounds with XBP1 UPR activ; activation, % at 20 µM; 1,000 compounds, 63% hits; AID 485299, 2010;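 active means reporter signal at least 30% of the positive control's activation in two or more of four replicate wells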;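 further: plate controls were DMSO negative control for no effect and tunicamycin 10 µg/mL positive control for full effect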
# tim10-1 conf: growth inhibitors of tim10-1 mutant yeast, confirmation, single concentration, luminescence, S. cerevisiae. inhibition, % at 20 µM. 7,400 compounds, 56% hits. shares compounds with tim10-1 inh. S. cerevisiae tim10-1 ts strain growth, BacTiter-Glo, 24 h;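 active means inhibition of yeast growth at or above a set limit in either of two repeat tests at 20 µM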;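 further: tim10-1 mutant grown at permissive 25 °C to find synthetic lethal compounds; 0% = DMSO yeast wells and 100% = medium wells without yeast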
# TIM10 conf: growth inhibitors of wild-type TIM10 yeast, confirmation, counter-screen for tim10-1 synthetic lethality project, single concentration, luminescence, S. cerevisiae; shares compounds with TIM10 inh; S. cerevisiae tim10 strain growth, BacTiter-Glo luminescence, 24 h; inhibition, % at 10 µM; 4,600 compounds, 63% hits; AID 463215, 2010;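 active means inhibition of yeast growth at or above a set limit in either of two replicates at 10 µM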;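 further: this counterscreen used the strain with wild-type TIM10; 0% = yeast with DMSO and 100% = medium wells lacking yeast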
# tim23-1 conf: tim23-1 mutant yeast growth inhibitors, confirmation, luminescence, single concentration. shares compounds with tim23-1 inh. S. cerevisiae tim23-1 growth, BacTiter-Glo luminescence, 24 h. inhibition, % at 20 µM. 4,400 compounds, 83% hits. AID 463218, 2010;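 active means inhibition above about 39% in either of two replicate wells at 20 µM, limit read from the data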;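 further: temperature-sensitive tim23-1 mutant grown at 25 °C; 0% = DMSO wells with yeast and 100% = medium wells without yeast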
# Starred values were filed as active, the others as inactive; . = no result given. Hits are enriched below; roughly 3.9% of the tested compounds scored in any of these assays.
SMILES,TIM10 inh,XBP1 UPR activ,tim10-1 inh,tim23-1 inh,UPR CHOP act,UPR CHOP confirm,tim10-1 conf,TIM10 conf,tim23-1 conf,others
COc1ccc(NS(=O)(=O)c2cn(C)cn2)cc1OC,12.0,-3.9,-1.2,5.4,0.0,.,.,.,.,
Oc1c(C(c2ccccc2Cl)N2CCCC2)ccc2cccnc12 (configuration not stated),9.5,25.0,24.7,64.6*,106.2*,132.2*,.,.,59.4*,
Cc1ccc(C(C[N+](=O)[O-])Sc2ccc(N)cc2)cc1 (configuration not stated),56.0*,-4.4,38.7,74.5*,117.1*,-6.5,.,50.6*,90.2*,
O=C(N/N=C/c1ccccn1)c1sc2ccccc2c1Cl,17.0,11.1,47.6*,75.7*,178.5*,104.4*,41.0*,.,63.8*,
CCCC(=O)NC(c1ccccc1)c1ccc2cccnc2c1O (configuration not stated),-7.9,2.9,25.8,58.1*,51.1*,25.8,.,.,60.2*,
CCCCCCCCCn1c2c(c(=N)c3c1CCC3)CCC2,48.2*,23.4,64.4*,66.7*,57.3*,42.6*,60.5*,49.5*,82.8*,
Cc1cccnc1N1C(=O)c2ccc(C(=O)O)cc2C1=O,-1.0,2.5,-8.9,0.2,0.3,.,.,.,.,
COC(=O)c1ccc(C(=O)OC)c(NC(=O)CSc2cccc[n+]2[O-])c1,41.2*,19.0,27.7,69.4*,86.8*,122.0*,.,14.1,74.7*,
Cc1ccc(N(CC(=O)Nc2ccccc2-c2ccccc2)S(=O)(=O)c2ccccc2)c(C)c1,10.6,-1.2,25.2,27.8,0.2,.,.,.,.,
CCCN(CCC)C(=O)c1cc([N+](=O)[O-])cc2c1-c1ccc([N+](=O)[O-])cc1C2=C(C#N)C#N,10.9,-2.2,66.7*,74.2*,334.7*,201.4*,67.2*,.,74.8*,
CCN(CC)c1ccc(/C=C2\SC(=O)N(C(C)C)C2=O)o1,57.0*,-3.5,61.9*,60.1*,111.7*,14.7,43.5*,63.7*,74.2*,
Cc1ccc(Cn2c(CCC(=O)O)nc3ncccc3c2=O)cc1,-14.2,-6.1,7.6,2.0,-0.8,.,.,.,.,
O=C1Nc2ccccc2/C1=C/C(=O)c1cccs1,68.5*,12.4,50.8*,54.7*,74.1*,125.0*,60.1*,93.4*,-42.3,
Cc1ccc(Nc2nc(N)c3ccccc3n2)cc1Cl,25.2,24.1,5.4,44.4,9.4,.,.,.,.,
COC(=O)c1c(NC(=O)c2ccc([N+](=O)[O-])o2)sc2c1CCN(C(C)C)C2,93.8*,-8.8,90.9*,90.7*,70.7*,55.5*,91.0*,97.7*,91.9*,
O=C(CCl)c1ccc(Cc2ncc(C(F)(F)F)cc2Cl)s1,21.3,7.6,28.9,52.0*,168.8*,169.1*,.,.,-92.2,
Cc1ccc(CS(=O)(=O)c2ncc(Cl)c(C(=O)Nc3ccc(OC(F)F)cc3)n2)cc1,-46.3,-8.6,44.3*,64.7*,165.6*,34.5*,-10.8,.,52.2*,
CCN(CC)c1ccc2c(Cl)c(Br)c(=O)oc2c1,72.2*,1.4,60.3*,63.9*,193.8*,17.9,58.8*,67.8*,77.9*,
CCc1cccc2c(C(=O)CCl)c[nH]c12,42.0*,-0.3,29.5,53.9*,84.1*,66.2*,.,27.5,54.0*,
O=C1CC[C@@H](CN(Cc2ccccn2)Cc2nc(-c3ccc(C(F)(F)F)cc3)no2)N1,15.3,-2.3,15.3,6.8,0.1,.,.,.,.,
CCOc1ccc(OCC)c(NC(=O)c2nnn(CC(=O)Nc3cc(C)cc(C)c3)c2N)c1,12.8,26.8,13.2,7.2,-0.1,.,.,.,.,
CCOC(=O)c1c(C)[nH]c(C(=O)OCC(=O)N(CC(C)C)c2c(N)n(Cc3ccccc3)c(=O)[nH]c2=O)c1C,5.6,-1.0,-0.2,-3.5,-0.3,.,.,.,.,
Cc1noc2ncnc(Sc3ccc(Cl)cc3)c12,30.6,-6.3,50.7*,58.3*,188.4*,117.9*,56.8*,.,49.5*,
O=Cc1ccc(O)c2ncccc12,54.4*,23.9,43.7*,70.5*,86.3*,88.6*,8.1,75.1*,72.0*,
O=C(Nc1nc(-c2ccccn2)cs1)c1ccc(Br)s1,22.7,16.6,53.1*,56.2*,60.1*,42.0*,33.9*,.,47.3*,
SMILES,TIM10 inh,XBP1 UPR activ,tim10-1 inh,tim23-1 inh,UPR CHOP act,UPR CHOP confirm,tim10-1 conf,TIM10 conf,tim23-1 conf,others
Cc1cc(C)nc(SCc2ccc(C(=O)N/N=C/c3cccc(O)c3O)cc2)n1,56.0*,53.4*,25.5,60.5*,139.8*,77.4*,.,47.0*,56.5*,XBP1 UPR conf=52.0*
CC1CCC(C(C)C)C(OC(=O)COC(=O)c2cccn2C)C1 (configuration not stated),14.5,-3.0,23.4,-4.7,-0.7,.,.,.,.,
O=[N+]([O-])c1ccc(O)c(/C=N/n2c(-c3ccccc3)n[nH]c2=S)c1,-7.4,-4.3,18.9,34.0,1.5,.,.,.,.,
Fc1ccc(Sc2nc(-c3ccccc3)nnc2C(F)(F)F)cc1,-0.4,-3.2,60.3*,59.5*,41.2*,19.9,35.8*,.,55.4*,
CCOC(=O)C1=C(Cc2ccc(Cl)cc2)C(=O)c2ccccc2C1=O,57.1*,-1.1,64.5*,67.4*,117.7*,37.4*,66.7*,57.9*,63.5*,
O=C1C=CC(=O)N1c1cccc(-c2ccccc2)c1,95.0*,-7.4,95.1*,51.3*,82.2*,10.3,97.5*,99.2*,97.8*,
O=C(CNC(=O)c1ccc2c(c1)OCO2)N/N=C/c1cc(Br)ccc1O,11.2,1.4,-2.4,-18.3,-1.1,.,.,.,.,
Cn1nnnc1Sc1ncnc2scc(-c3cc4ccccc4o3)c12,32.8,-7.5,26.4,70.8*,86.2*,117.8*,.,.,38.5*,
COc1ccc(-c2oc3ccccc3c(=O)c2OCC(=O)O)cc1,-6.1,-2.4,-0.9,12.9,0.9,.,.,.,.,

# Source: PubChem
